Screens deposited in PubChem by several laboratories.
FAS-TE inh: blocks the thioesterase domain of human fatty acid synthase; AID 602261; inhibition, % at 15 µM; P49327; recombinant FAS-TE, OMFH fluorogenic substrate, fluorescence endpoint; 360,000 compounds, 0.67% hits;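 active = compounds whose normalised, plate-corrected inhibition of enzyme fluorescence in the single-dose primary screen is 50% or more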;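 note: 0% = DMSO with enzyme and 100% = substrate without enzyme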
SENP1 FRET inh: inhibitors of human SENP1 SUMO protease catalytic domain. Q9P0U3. recombinant SENP1 catalytic domain, CyPet-SUMO1-YPet FRET cleavage. inhibition, % at 10 µM. 360,000 compounds, 0.21% hits. AID 624204;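 active = inhibition at least 30% at 10 µM, raw YFP signal under a set limit, fluorescence ratio 0.5 to 1.5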;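 note: 0% = enzyme with DMSO and 100% = no enzyme wells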
Target sequence (Q9P0U3 419-644 limits assumed): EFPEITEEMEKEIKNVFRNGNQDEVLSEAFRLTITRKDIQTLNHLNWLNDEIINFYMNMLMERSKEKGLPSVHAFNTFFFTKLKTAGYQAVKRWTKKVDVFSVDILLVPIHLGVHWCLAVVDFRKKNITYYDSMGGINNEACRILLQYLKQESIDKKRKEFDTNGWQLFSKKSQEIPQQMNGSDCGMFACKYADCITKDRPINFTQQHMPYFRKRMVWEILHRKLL
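Compound: 10 µM single point, 0.5% DMSO; Test system: hSENP1 catalytic domain, recombinant; Timing: 50 min reaction at room temperature; Technique: FRET, CFP and YFP emission; Control set: no-enzyme wells low, DMSO-plus-enzyme wells high control.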
NR3A LBD binder: modulators (binders) of human NR3A ligand-binding domain; NR3A LBD differential scanning fluorimetry, Tm shift; 0% = protein alone, 100% = glycine-bound protein; Tm shift relative to glycine control, % at 25 µM; 340,000 compounds, 2.5% hits;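 active = melting temperature shift of at least 10% of the positive control shift, at one fixed dose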
Cardio protect: modulators protecting cardiomyocytes from myocardial damage | H9c2 cardiomyocytes, H2O2 injury protection, ATPLite, 2 h | protection from H2O2 cell death, % at 20 µM | 360,000 compounds, 0.63% hits | AID 588492;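 active = compounds giving at least 50% protection of heart cells from peroxide-induced death in the single-dose screen, raw or plate-pattern-corrected value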;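 note: 0% = DMSO wells with peroxide and 100% = DMSO wells without peroxide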
iPSC survival up: hiPSC single-cell survival enhancement; ATPlite luminescence; 100% = ROCK inhibitor wells, 0% = DMSO; survival enhancement, % at 20 µM; 360,000 compounds, 0.044% hits; AID 602274; in the data active = survival enhancement above about 18%;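 note: cells exposed to compounds for 16 hours before the ATP read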
Arr AP2 block: blocks beta-arrestin peptide binding to AP2 adaptin; FITC-arrestin peptide / GST-AP2 beads, flow cytometry; AP2 beta2 appendage carries R879A mutation; inhibition, % at 10 µM; 340,000 compounds, 0.31% hits;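 active = inhibition above a set limit, near 3 SD of compounds lacking own fluorescence, cut at about 54% in these data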;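 note: plate controls were DMSO wells for no effect and 5 µM unlabelled arrestin peptide for full effect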
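Material – AP2 appendage R879A on GSH beads · Buffer or medium – PBS with 0.05% Tween 20 and 0.1% BSA · Probe or stimulus – fluorescein-tagged arrestin peptide at 50 nM final · Incubation – compound with beads 12 min RT, then probe 1 h RT · Detection – high-throughput flow cytometry of beads, ex 488, em 535 nm · Evaluation – percent response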
SENP1 conf: confirmation of human SENP1 SUMO protease inhibitors; 520 compounds, 34% hits; inhibition, % at 10 µM; recombinant SENP1, CyPet-SUMO1-YPet FRET cleavage; shares compounds with SENP1 FRET inh; in the data active = inhibition mostly above about 35%, no sharp cut-off; inactive = mostly below about 32%;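 note: 0% = enzyme with DMSO and 100% = no enzyme control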
SENP1 kin conf: confirmation of human SENP1 SUMO protease inhibitors, kinetic; shares compounds with SENP1 FRET inh; recombinant SENP1, CyPet-SUMO1-YPet FRET kinetic cleavage; inhibition, % at 10 µM; 520 compounds, 26% hits; in the data active = inhibition mostly above about 32%, no sharp cut-off; inactive = mostly below about 29%;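 note: 0% = DMSO with enzyme and 100% = no enzyme substrate only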
Starred values were filed as active, the others as inactive; / = no result given. Most compounds without a hit are left out; they make up all but 4% or so of the library.

SMILES	FAS-TE inh	SENP1 FRET inh	NR3A LBD binder	Cardio protect	iPSC survival up	Arr AP2 block	SENP1 conf	SENP1 kin conf
Cc1cc(N2CCN(c3nc(-c4ccc([N+](=O)[O-])cc4)cs3)CC2)c2ccccc2n1	26.8	45.3*	-3.1	1.7	0.1	16.0	15.4	13.7
COC(=O)C1=CC(C(=O)c2cccs2)=NN(c2ccc(OC)cc2)C1C(=O)OC (centres undefined)	1.4	60.7*	1.7	-9.3	-3.0	0.5	59.5*	38.5*
CCOC(=O)[C@H]1[C@H]2COc3cc(OC)ccc3[C@@H]2N2C(=O)c3cc(OC)ccc3NC(=O)[C@@]12C	-2.5	2.6	0.6	2.6	2.1	5.2	/	/
O=C(CSCC(=O)Nc1ccccc1)N/N=C/c1c(O)ccc2ccccc12	25.9	-28.1	9.3	29.8	-3.4	10.9	/	/
CCCCNC(=O)c1nc(C2CCNCC2)oc1-c1cccc(C(F)(F)F)c1	/	1.3	/	/	/	/	/	/
COc1ccc(NC(=O)c2ccc(COCC(F)(F)F)cc2)cc1OC	-0.6	-0.7	-2.4	-3.1	-1.2	6.4	/	/
CCCC(=O)N1CCC1(C)C(=O)Nc1scc(C)c1C#N (centres undefined)	-11.3	0.5	/	-7.3	-0.9	/	/	/
O[C@@H]1CN(Cc2cccs2)[C@@H](c2ccc(Cl)cc2)C[C@H]1n1cc(-c2ccc(F)cc2)nn1	13.0	-1.0	/	-10.6	-1.2	/	/	/
C[C@@H]1O[C@@H](OC[C@H]2O[C@@H](Oc3cc(O)c4c(=O)cc(-c5ccc(O)c(O)c5)oc4c3)[C@H](O)[C@@H](O)[C@@H]2O)[C@H](O)[C@H](O)[C@H]1O	-12.5	42.6*	-1.9	1.0	2.8	6.4	57.0*	41.9*
COc1ccc2c(c1)c1nc3ccccc3nc1n2Cc1ccc(OC(C)C)c(OC)c1	-1.8	34.8*	-6.0	-6.8	3.8	-8.0	46.7*	34.3*
COc1ccc2c(c1)c1nc3ccccc3nc1n2CCn1c(=O)oc2ccccc21	-2.4	53.8*	0.3	-7.8	0.2	1.2	130.6*	83.0*
COC(=O)C[C@H]1CC[C@@H](NC(=O)Nc2cccc(OC)c2)[C@@H](CO)O1	/	3.4	/	/	/	/	/	/
COc1cc(C23CCCN(CCC(C(C)(C)C)C2)C32OCCO2)cc(OC)c1OC (centres undefined)	10.4	-0.1	/	/	-0.2	/	/	/
COc1cc(Nc2nc3c(N)cc(C(F)(F)F)cc3nc2-c2ccccc2)cc(OC)c1OC	17.8	45.6*	-0.3	13.7	-0.1	10.4	2.4	2.8
CCn1c(/C=C/c2cc(Br)ccc2O)nc2ccccc2c1=O	8.7	77.9*	3.4	-12.8	-0.3	-8.5	36.5*	32.9
CCOC(=O)c1sc2cc([N+](=O)[O-])cc(SCCO)c2c1N	-3.3	50.1*	-1.7	-5.1	0.7	-24.6	20.3	12.2
CCN1/C(=C\C=C2\C(=O)N(C)C(=S)N2C)Sc2ccccc21	-6.8	37.3*	-0.7	-0.7	-1.5	4.5	-9.2	-11.3
Cc1nc2ccc(NS(=O)(=O)c3c(F)cccc3F)cc2s1	-10.9	52.5*	-0.6	-5.9	-2.1	5.2	25.9	25.4*
Cc1cc(=O)[nH]c(SCC(=O)N2CCC(Cc3ccccc3)CC2)n1	-1.5	0.5	0.0	-6.2	-0.6	-24.1	/	/
N#C/C(=C\c1cc2ccccc2nc1N1CCCCC1)C(N)=O	11.0	43.3*	0.3	-2.5	-1.1	-2.1	35.9*	22.1
COc1ccc(CCN=C(N)NS(=O)(=O)c2ccc(C)c(C)c2)cc1OC	-0.9	-0.3	2.0	2.8	0.5	4.8	/	/
Cc1ncc(CO)c2c1Oc1nc(-c3ccccc3)nc(SCC(=O)N3CCOCC3)c1C2	-5.0	-0.8	-1.2	33.4	-0.4	26.3	/	/
COc1cccc(CNC(=O)c2cc(S(=O)(=O)N3CCCCC3)ccc2C)c1	3.5	0.3	/	12.7	-0.1	/	/	/
Cc1cc(Br)ccc1-n1[nH]c(C)c(C=Nc2cccc3nsnc23)c1=O	13.2	39.7*	-10.9	15.4	-1.9	-5.5	5.8	6.3
CC1(C(=O)NS(=O)(=O)C2CC2)CCCN(C(=O)c2ccc(F)cc2Cl)C1 (centres undefined)	-5.7	1.2	/	0.6	4.6	/	/	/
SMILES	FAS-TE inh	SENP1 FRET inh	NR3A LBD binder	Cardio protect	iPSC survival up	Arr AP2 block	SENP1 conf	SENP1 kin conf
CCOC(=O)c1sc2cc([N+](=O)[O-])cc(SCC(=O)OC)c2c1N	10.2	65.5*	1.3	4.4	-3.5	9.7	24.8	2.2
NC(N)=NCCCC(NC(=O)c1ccccc1)C(=O)Nc1ccc2ccccc2c1 (centres undefined)	5.7	-0.2	4.6	21.4	0.6	3.8	/	/
COc1ccc(-c2c(Sc3ccccc3)c3cc(-c4ccc5c(c4)OCO5)ccc3n2C)cc1	19.6	29.9	/	/	1.4	/	/	/
CCOc1ccc(CCNC(=O)C(O)c2ccccc2)cc1 (centres undefined)	-7.0	1.9	-1.3	1.1	-0.3	0.0	/	/
CC(=O)c1ccc(Sc2ccccc2N)c([N+](=O)[O-])c1	26.8	37.0*	0.9	-5.5	-0.5	6.5	14.8	6.9
N#CCSc1ccccc1NC(=O)COc1ccc(-c2nnco2)cc1	-11.5	34.3*	1.1	-3.2	0.1	-20.4	2.9	9.6
O=C(N/N=C/c1c[nH]c2ccccc12)c1cc(-c2cccc3ccccc23)n[nH]1	17.9	-3.4	9.7	5.9	2.5	-5.6	/	/
Nc1cc2c(cc1[N+](=O)[O-])-c1ccccc1C2=NO	-58.6	31.7*	22.8*	-1.5	-1.4	-4.8	36.1	11.4
Cc1c(C=NNC(=O)c2ccc(Br)cc2)c2ccccn2c1C(=O)c1ccncc1	-4.3	50.0*	0.3	11.2	-0.3	13.9	29.6	18.2
CN(C)S(=O)(=O)n1cc(/C=C(\NC(=O)c2ccccc2)C(=O)NCCCN2CCOCC2)c2ccccc21	17.2	0.2	0.1	7.7	-0.1	1.4	/	/
Nc1ccccc1C#Cc1ccc([N+](=O)[O-])cc1	14.4	33.3*	6.5	-9.5	-0.5	-1.5	17.6	17.1
O=C(c1ccccc1)[C@@H]1[C@@H]2C(=O)N(c3ccc(F)cc3)C(=O)[C@@H]2C2CCCN21 (some centres undefined)	-2.9	75.6*	1.2	2.7	0.0	7.0	73.3*	47.9*
COc1ccc(N2C(=O)C3C(C2=O)C(C(=O)c2ccc(Cl)cc2)N2CCCC32)cc1 (centres undefined)	10.9	71.4*	0.2	11.3	0.1	-11.5	76.8*	49.7*
